Structures are written as SMILES.

Chain of Substance-P receptor (P25103 whole entry): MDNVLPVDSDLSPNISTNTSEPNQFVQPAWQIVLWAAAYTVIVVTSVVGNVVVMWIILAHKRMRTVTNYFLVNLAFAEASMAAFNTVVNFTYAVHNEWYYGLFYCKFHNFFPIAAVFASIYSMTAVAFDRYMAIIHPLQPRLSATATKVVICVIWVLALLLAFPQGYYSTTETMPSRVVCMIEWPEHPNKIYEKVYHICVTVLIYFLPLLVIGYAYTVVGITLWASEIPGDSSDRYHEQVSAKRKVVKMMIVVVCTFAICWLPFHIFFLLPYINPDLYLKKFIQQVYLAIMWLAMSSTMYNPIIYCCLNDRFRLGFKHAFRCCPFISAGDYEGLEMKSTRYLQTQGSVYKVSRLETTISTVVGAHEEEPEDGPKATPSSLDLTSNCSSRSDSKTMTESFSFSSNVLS

One experiment relates to Cavia porcellus. The experiment in a line: Inhibition of SP-induced extravasation in the skin of guinea pig after oral administration of a dose of 10 (ug/kg). Format: functional. The essentials:
(§1)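 Guinea pigs given test compound (po or ip); dorsal skin shaved and Evans blue (0.5 mL, 2.5 g/100 mL saline) injected iv. 10 min later, SP (0.5 pmol in 0.1% HSA saline) injected intradermally; 1 h exposure, then CO2 euthanasia. 6-mm punch biopsies of injection sites; dye extracted overnight in formamide at 45 °C. Read-out: % inhibition of Evans blue leakage.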
For orientation: Inhibition means the drop in the measured response relative to a control, in per cent. Regarding `FC(F)(F)c1cc(CO[C@@H]2C3CCN(CC3)[C@@H]2C(c2ccccc2)c2ccccc2)cc(C(F)(F)F)c1`, the Inhibition is listed as -17%.

On to `FC(F)(F)c1cc(CO[C@H]2C3CCN(CC3)[C@@H]2C(c2ccccc2)c2ccccc2)cc(C(F)(F)F)c1`, for which the Inhibition stood at 70%.

As to `Cc1cc(C)cc(COC2C3CCN(CC3)C2C(c2ccccc2)c2ccccc2)c1` (stereo in doubt; 72), the Inhibition is given as 45%.

For the compound `Cc1cc(C)cc(COC2C3CCN(CC3)C2C(c2ccccc2)c2ccccc2)c1` (stereo in doubt; 73), the Inhibition worked out at 40%.

Regarding `FC(F)(F)c1cc(CO[C@H]2C3CCN(CC3)[C@H]2C(c2ccccc2)c2ccccc2)cc(C(F)(F)F)c1` [L-709210], the Inhibition is 76%.

A further experiment has as its target Substance-P receptor (Homo sapiens, UniProt P25103). The experiment in a line: Inhibition of binding of [125I]SP to the CHO cell line expressing human Tachykinin receptor 1. The format is cell-based.
The term IC50 denotes the concentration that inhibits the measured activity by half. High values mean weaker potency, low ones greater potency. For `FC(F)(F)c1cc(COC2C3CCN(CC3)C2C(c2ccccc2)C2CCCCC2)cc(C(F)(F)F)c1` (stereo not given), the IC50 was 7.5 nM.

As to `Clc1cccc(COC2C3CCN(CC3)C2C(c2ccccc2)c2ccccc2)c1` (stereo not given), the IC50 worked out at 62 nM.

On to `Cc1ccc(C)c(COC2C3CCN(CC3)C2C(c2ccccc2)c2ccccc2)c1` (stereo not given), for which the IC50 came to 36 nM.

As to `FC(F)(F)c1ccc(COC2C3CCN(CC3)C2C(c2ccccc2)c2ccccc2)cc1` (stereo not given), the IC50 worked out at 370 nM.

In turn, `Clc1ccc(COC2C3CCN(CC3)C2C(c2ccccc2)c2ccccc2)cc1` (stereo not given) registered a half-inhibitory concentration (IC50) of 417 nM.

Consider `c1ccc(COC2C3CCN(CC3)C2C(c2ccccc2)c2ccccc2)cc1` (stereo not given), for which the IC50 came out at 110 nM.

In the case of `Cc1ccc(COC2C3CCN(CC3)C2C(c2ccccc2)c2ccccc2)cc1` (stereo not given), the IC50 is 246 nM.

In turn, `FC(F)(F)c1cc(COC2C3CCN(CC3)C2Cc2ccccc2)cc(C(F)(F)F)c1` (stereo not given) showed an IC50 of 103 nM. This IC50 is about 2.4-fold lower than that of the compound before.

Compound `Brc1ccccc1COC1C2CCN(CC2)C1C(c1ccccc1)c1ccccc1` (stereo not given) yielded an IC50 of 37 nM.

`Fc1cc(F)cc(COC2C3CCN(CC3)C2C(c2ccccc2)c2ccccc2)c1` (stereo not given): the IC50 amounted to 33 nM.

Compound `FC(F)(F)c1cccc(COC2C3CCN(CC3)C2C(c2ccccc2)c2ccccc2)c1` (stereo not given) gave an IC50 of 300 nM.

Compound `N#Cc1ccc(COC2C3CCN(CC3)C2C(c2ccccc2)c2ccccc2)cc1` (stereo not given) returned an IC50 of 950 nM.

Regarding `Fc1ccccc1COC1C2CCN(CC2)C1C(c1ccccc1)c1ccccc1` (stereo not given), the IC50 came out at 93 nM.

In turn, `Fc1cccc(COC2C3CCN(CC3)C2C(c2ccccc2)c2ccccc2)c1` (stereo not given) registered an IC50 of 37 nM. This IC50 lies about 2.5-fold lower than the previous one.

`Clc1ccccc1COC1C2CCN(CC2)C1C(c1ccccc1)c1ccccc1` (stereo not given) registered an IC50 of 80 nM. Compared with the last compound, the IC50 is about 2.2-fold higher.

`Cc1ccc(COC2C3CCN(CC3)C2C(c2ccccc2)c2ccccc2)cc1C` (stereo not given) gave an IC50 of 172 nM.

Consider `Fc1ccc(COC2C3CCN(CC3)C2C(c2ccccc2)c2ccccc2)cc1` (stereo not given), for which the IC50 was 252 nM.

Compound `Fc1ccc(F)c(COC2C3CCN(CC3)C2C(c2ccccc2)c2ccccc2)c1` (stereo not given) yielded an IC50 of 106 nM.

With `Cc1cc(C)cc(COC2C3CCN(CC3)C2Cc2ccccc2)c1` (stereo not given), the IC50 was found to be 107 nM.

The compound `FC(F)(F)c1ccccc1COC1C2CCN(CC2)C1C(c1ccccc1)c1ccccc1` (stereo not given) yielded a half-maximal inhibitory concentration (IC50) of 67 nM.

Consider `c1ccc(Oc2cccc(COC3C4CCN(CC4)C3C(c3ccccc3)c3ccccc3)c2)cc1` (stereo not given), for which the IC50 amounted to 62 nM.

For the compound `COc1cccc(COC2C3CCN(CC3)C2C(c2ccccc2)c2ccccc2)c1` (stereo not given), the IC50 was 56 nM.

As to `Cc1cc(I)cc(COC2C3CCN(CC3)C2C(c2ccccc2)c2ccccc2)c1` (stereo not given), the IC50 stood at 0.32 nM.

Compound `FC(F)(F)c1cc(CO[C@@H]2C3CCN(CC3)[C@H]2C(c2ccccc2)c2ccccc2)cc(C(F)(F)F)c1` displayed an IC50 of 125 nM.

The compound `FC(F)(F)c1cc(CO[C@@H]2C3CCN(CC3)[C@@H]2C(c2ccccc2)c2ccccc2)cc(C(F)(F)F)c1` had an IC50 of 300 nM. Compared with the last compound, the IC50 is about 2.4-fold higher.

`Cc1cc(COC2C3CCN(CC3)C2C(c2ccccc2)c2ccccc2)cc([Si](C)(C)C)c1` (stereo not given) had an IC50 of 0.9 nM.

With `N#Cc1ccccc1COC1C2CCN(CC2)C1C(c1ccccc1)c1ccccc1` (stereo not given), the IC50 was 86 nM.

Consider `Cc1ccccc1COC1C2CCN(CC2)C1C(c1ccccc1)c1ccccc1` (stereo not given), for which the IC50 stood at 150 nM.

Take `Cc1cccc(COC2C3CCN(CC3)C2C(c2ccccc2)c2ccccc2)c1` (stereo not given): the IC50 was found to be 20 nM. This IC50 lies about 7.5-fold lower than the previous one.

`N#Cc1cccc(COC2C3CCN(CC3)C2C(c2ccccc2)c2ccccc2)c1` (stereo not given): the IC50 amounted to 127 nM. Against the preceding compound, the IC50 is about 6.3-fold higher.

For `c1ccc(CN[C@H]2C3CCN(CC3)[C@H]2C(c2ccccc2)c2ccccc2)cc1`, the IC50 turned out to be 0.085 nM.

The compound `O=[N+]([O-])c1cccc(COC2C3CCN(CC3)C2C(c2ccccc2)c2ccccc2)c1` (stereo not given) gave an IC50 of 197 nM.

The compound `FC(F)(F)c1cc(CO[C@H]2C3CCN(CC3)[C@@H]2C(c2ccccc2)c2ccccc2)cc(C(F)(F)F)c1` yielded an IC50 of 0.2 nM.

In turn, `Clc1cc(Cl)cc(COC2C3CCN(CC3)C2C(c2ccccc2)c2ccccc2)c1` (stereo in doubt; 67) registered an IC50 of 3.5 nM.

In turn, `Clc1cc(Cl)cc(COC2C3CCN(CC3)C2C(c2ccccc2)c2ccccc2)c1` (stereo in doubt; 68) displayed an IC50 of 9 nM.

`FC(F)(F)c1cc(COC2C3CCN(CC3)C2C(c2ccccc2)c2ccccc2)cc(C(F)(F)F)c1` (stereo in doubt; 69) registered an IC50 of 1.6 nM.

The compound `FC(F)(F)c1cc(COC2C3CCN(CC3)C2C(c2ccccc2)c2ccccc2)cc(C(F)(F)F)c1` (stereo in doubt; 70) had an IC50 of 2.7 nM.

The compound `Cc1cc(C)cc(COC2C3CCN(CC3)C2C(c2ccccc2)c2ccccc2)c1` (stereo in doubt; 72) showed an IC50 of 0.9 nM.

With `Cc1cc(C)cc(COC2C3CCN(CC3)C2C(c2ccccc2)c2ccccc2)c1` (stereo in doubt; 73), the IC50 was found to be 0.26 nM.

As to `COc1cc(COC2C3CCN(CC3)C2C(c2ccccc2)c2ccccc2)cc(OC)c1` (stereo in doubt; 75), the IC50 was determined as 9.3 nM.

`COc1cc(COC2C3CCN(CC3)C2C(c2ccccc2)c2ccccc2)cc(OC)c1` (stereo in doubt; 76): the IC50 is 8.3 nM.

`COc1cc(C)cc(COC2C3CCN(CC3)C2C(c2ccccc2)c2ccccc2)c1` (stereo in doubt; 77) yielded an IC50 of 1.9 nM.

As to `COc1cc(C)cc(COC2C3CCN(CC3)C2C(c2ccccc2)c2ccccc2)c1` (stereo in doubt; 78), the IC50 is 1.5 nM.

On to `Cc1cc(C)cc(COC2C3CCN(CC3)C2C(Cc2ccccc2)c2ccccc2)c1` (stereo in doubt; 85), for which the IC50 worked out at 3.2 nM.

The compound `Cc1cc(C)cc(COC2C3CCN(CC3)C2C(Cc2ccccc2)c2ccccc2)c1` (stereo in doubt; 86) showed a concentration for half-maximal inhibition (IC50) of 23 nM.

`FC(F)(F)c1cc(COC2C3CCN(CC3)C2C(Cc2ccccc2)c2ccccc2)cc(C(F)(F)F)c1` (stereo in doubt; 87) came in with an IC50 of 3.9 nM.

For the compound `FC(F)(F)c1cc(COC2C3CCN(CC3)C2C(Cc2ccccc2)c2ccccc2)cc(C(F)(F)F)c1` (stereo in doubt; 88), the IC50 came out at 425 nM.

In turn, `FC(F)(F)c1cc(COC2C3CCN(CC3)C2C(Cc2ccccc2)c2ccccc2)cc(C(F)(F)F)c1` (stereo in doubt; 89) came in with an IC50 of 10 nM.

`Cc1cc(C)cc(COC2C3CCN(CC3)C2C(Cc2ccccc2)c2ccccc2)c1` (stereo in doubt; 90) returned an IC50 of 353 nM. This IC50 lies about 35-fold higher than the previous one.

The compound `FC(F)(F)c1cc(CO[C@H]2C3CCN(CC3)[C@H]2C(c2ccccc2)c2ccccc2)cc(C(F)(F)F)c1` [L-709210] gave an IC50 of 0.2 nM. This IC50 lies about 1800-fold lower than the previous one.

The subject of another experiment is Cavia porcellus. Nature of the experiment: Inhibition of SP-induced extravasation in the skin of guinea pig after intraperitoneal administration of a dose of 1 (ug/kg). The format is functional. The essentials: as §1
Turning to `FC(F)(F)c1cc(CO[C@H]2C3CCN(CC3)[C@H]2C(c2ccccc2)c2ccccc2)cc(C(F)(F)F)c1` [L-709210], the Inhibition is 6%.

The subject of the next experiment is Cavia porcellus. The experiment in a line: Inhibition of SP-induced extravasation in the skin of guinea pig after […] administration of a dose of 10 (ug/kg). The format is functional. The essentials:
as §1
Regarding `Cc1cc(C)cc(COC2C3CCN(CC3)C2C(c2ccccc2)c2ccccc2)c1` (stereo in doubt; 73), the Inhibition came out at 89%.

The subject of a further experiment is Cavia porcellus. The experiment in a line: Inhibition of SP-induced extravasation in the skin of guinea pig after intraperitoneal administration of a dose of 30 (ug/kg). The format is functional. The essentials:
as §1
For `FC(F)(F)c1cc(CO[C@H]2C3CCN(CC3)[C@H]2C(c2ccccc2)c2ccccc2)cc(C(F)(F)F)c1` [L-709210], the Inhibition turned out to be 100%.

The subject of another experiment is Cavia porcellus. The experiment in a line: Inhibition of SP-induced extravasation in the skin of guinea pig after intraperitoneal administration of a dose of 3 (ug/kg). Format: functional. An outline of the steps: as §1
With `FC(F)(F)c1cc(CO[C@H]2C3CCN(CC3)[C@H]2C(c2ccccc2)c2ccccc2)cc(C(F)(F)F)c1` [L-709210], the Inhibition was 59%.

A further experiment relates to Cavia porcellus. The experiment in a line: Inhibition of SP-induced extravasation in the skin of guinea pig after intraperitoneal administration of a dose of 10 (ug/kg). The format is functional. An outline of the steps:
as §1
As to `FC(F)(F)c1cc(CO[C@H]2C3CCN(CC3)[C@H]2C(c2ccccc2)c2ccccc2)cc(C(F)(F)F)c1` [L-709210], the Inhibition came out at 92%.

(Values after ChEMBL document CHEMBL1128202, “Identification of a series of 3-(benzyloxy)-1-azabicyclo[2.2.2]octane human NK1 antagonists” (J Med Chem, 1995).)
